Test results from ChEMBL document CHEMBL5154854, “Identification of a Vitamin-D Receptor Antagonist, MeTC7, which Inhibits the Growth of Xenograft and Transgenic Tumors In Vivo” (J Med Chem, 2022).
The source made the active and inactive calls. The rule behind the calls is not given here.

Tests used:
[1] = test system: IGROV-1; assay: Cytotoxicity against human IGROV-1 cells assessed as reduction in cell viability incubated for 24 hrs by MTS assay; assay type: functional, cell-based; details: dose 0.25-1.25 µM, DDE = dose-dependent effect
Summary of the method: (§1)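 Ovarian lines seeded 5,000 cells/well, attached overnight, treated 24 h in complete medium (DMSO ≤0.2%); MTS reagent 1:10 in fresh RPMI 2–4 h, absorbance 490 nm; triplicate, % of DMSO-treated cells.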

[2] = Toxicity in NSG mouse xenografted with human ES2 cells assessed as body weight change at 10 mg/kg, ip measured upto 30 days; assay type: organism-based; details: in vivo, 720 h, time < 30 day
[3] = test system: ES-2; assay: Anti-tumor activity against human ES2 cells xenografted in NSG mouse assessed as reduction in tumor volume at 10 mg/kg, ip measured upto 30 days; assay type: functional, organism-based; details: time <= 30.0 day
Summary of the method: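 NSG mice, 6–8 weeks, injected subcutaneously in right flank with ES2 (250,000) or SH-SY5Y/BE(2)C (1 million) cells in cold matrigel/serum-free RPMI 1:1. Once palpable, 10 mg/kg IP M–F vs vehicle; volume (length × width2)[…]; BE(2)C and ES2 monitored alternate days; endpoint 2000 mm3; % change in volume, t-test.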

[4] = test system: HEK-293T; assay: Cytotoxicity against HEK-293T cells assessed as inhibition of cell proliferation upto 100 uM incubated for 18 hrs by MTS assay; assay type: toxicity, cell-based; details: human
[5] = test system: SH-EP1; assay: Cytotoxicity against human SH-EP1 cells assessed as reduction in cell viability incubated for 48 hrs by MTS assay; assay type: functional, cell-based; details: dose 0.1-10 µM, DDE = dose-dependent effect
Summary of the method: (§2)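 Neuroblastoma lines seeded 5,000 cells/well, attached overnight, treated 48 h in complete medium (DMSO ≤0.2%); MTS reagent 1:10 in fresh RPMI 2–4 h, absorbance 490 nm.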

[6] = molecular target: T1, Vitamin D3 receptor (Homo sapiens) (UniProt P11473); assay: Antagonist activity at VDR LBD (unknown origin) using Alexa Fluor 647-labeled SRC2-3 as substrate incubated for 2 hrs in presence of calcitriol by fluorescence polarization assay; details: filed as antagonist
T1 sequence (whole entry): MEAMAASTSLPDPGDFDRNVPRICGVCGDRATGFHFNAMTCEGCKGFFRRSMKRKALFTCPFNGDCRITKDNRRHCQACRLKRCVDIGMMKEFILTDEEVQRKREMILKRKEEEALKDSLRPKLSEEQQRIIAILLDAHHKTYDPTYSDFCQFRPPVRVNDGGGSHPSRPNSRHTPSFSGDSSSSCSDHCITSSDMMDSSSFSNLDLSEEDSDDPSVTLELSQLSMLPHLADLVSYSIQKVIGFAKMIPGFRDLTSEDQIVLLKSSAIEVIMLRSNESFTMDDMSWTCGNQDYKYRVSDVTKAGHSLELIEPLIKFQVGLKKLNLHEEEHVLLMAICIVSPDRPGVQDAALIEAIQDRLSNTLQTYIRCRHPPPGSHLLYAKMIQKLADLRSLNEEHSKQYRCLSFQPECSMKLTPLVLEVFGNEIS
Summary of the method: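 VDR-LBD (0.1 μM) with Alexa Fluor 647-labelled SRC2-3 (17.5 nM) and 10 nM 1,25(OH)2D3 in 25 mM PIPES, 50 mM NaCl, 0.01% NP-40, pH 6.75. Compounds were serially diluted 1:2 from 10 mM DMSO stocks and incubated 2 h. Polarization was read at 635/685 nm. Three independent experiments in quadruplicate; IC50 by variable-slope nonlinear regression.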

[7] = molecular target: T1, Vitamin D3 receptor (Homo sapiens); assay: Antagonist activity at VDR LBD (unknown origin) transfected in HEK-293T cells assessed as inhibition of 1,25(OH)2D3-induced receptor transactivation incubated for 16 hrs by Bright-Glo luciferase assay; assay type: cell-based; details: filed as antagonist
Summary of the method: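 HEK293T on matrigel, lipid-transfected with VDR-CMV plasmid and CYP24A1-luciferase reporter; after 16 h, replated at 15,000 cells/well, compound added 4 h later together with 10 nM 1,25(OH)2D3; 16 h at 37 °C, 5% CO2; luminescence read. At least two independent experiments in quadruplicate; nonlinear regression, variable slope.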

[8] = molecular target: T1, Vitamin D3 receptor (Homo sapiens); assay: Antagonist activity at VDR in human 2008 cells assessed as suppression of RXR-alpha expression at 250 nM incubated for 18 hrs by western blot analysis relative to control; assay type: cell-based; details: filed as antagonist
Summary of the method: (§3)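 2008 ovarian cancer cells exposed 250 nM, 18 h; immunoblot with loading control (GAPDH for RXR-α, α-tubulin for Importin-4); band densitometry normalized to loading control.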

[9] = molecular target: T1, Vitamin D3 receptor (Homo sapiens); assay: Antagonist activity at VDR in human 2008 cells assessed as suppression of importin-4 expression at 250 nM incubated for 12 to 18 hrs by western blot analysis relative to control; assay type: cell-based; details: filed as antagonist, time 12-18 hrs; summary of the method: as §3
[10] = test system: SK-OV-3; assay: Cytotoxicity against human SK-OV-3 cells assessed as reduction in cell viability incubated for 24 hrs by MTS assay; assay type: functional, cell-based; details: dose 0.25-1.25 µM, DDE = dose-dependent effect; summary of the method: as §1
[11] = test system: OVCAR-8; assay: Cytotoxicity against human OVCAR-8 cells assessed as reduction in cell viability incubated for 24 hrs by MTS assay; assay type: functional, cell-based; details: dose 0.25-1.25 µM, DDE = dose-dependent effect; summary of the method: as §1
[12] = test system: 2008; assay: Cytotoxicity against human 2008 cells assessed as reduction in cell viability incubated for 24 hrs by MTS assay; assay type: functional, cell-based; details: dose 0.25-1.25 µM, DDE = dose-dependent effect; summary of the method: as §1
[13] = test system: Caov-3 cell line; assay: Cytotoxicity against human Caov-3 cell line assessed as reduction in cell viability incubated for 24 hrs by MTS assay; assay type: functional, cell-based; details: dose 0.25-1.25 µM, DDE = dose-dependent effect; summary of the method: as §1
[14] = test system: 2008; assay: Induction of apoptosis in human 2008 cells assessed as cleaved PARP1 expression levels at 250 nM incubated for 18 hrs by western blot analysis (reference value: 4%); assay type: functional
[15] = test system: Mus musculus; assay: Downregulation of VDR expression in tumor of NSG mouse xenografted with human SK-OV-3 cells at 10 mg/kg, ip by confocal microscopy based immunohistochemistry analysis; assay type: functional, organism-based
[16] = test system: D283 Med; assay: Anti-tumor activity against human D283 Med cells xenografted in NSG mouse assessed as reduction in tumor volume at 10 mg/kg, ip measured on day 12; assay type: functional, organism-based; details: time 12.0 day
Summary of the method: (§4)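 NSG mice implanted subcutaneously with 1 million D283, PANC-1 or BXPC-3 cells in matrigel/DMEM 1:1; once palpable, 10 mg/kg IP M–F vs vehicle; volume (length × width2)[…], % change; endpoint 2000 mm3; tumors excised and weighed; unpaired t-test.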

[17] = test system: D283 Med; assay: Anti-tumor activity against human D283 Med cells xenografted in NSG mouse assessed as reduction in tumor size at 10 mg/kg, ip measured on day 12; assay type: functional, organism-based; details: time 12.0 day; summary of the method: as §4
[18] = test system: PANC-1; assay: Anti-tumor activity against human PANC-1 cells xenografted in NSG mouse assessed as reduction in tumor growth at 10 mg/kg, ip measured on day 12; assay type: functional, organism-based; details: time 12.0 day; summary of the method: as §4
[19] = test system: BXPC-3; assay: Anti-tumor activity against human BXPC-3 cells xenografted in NSG mouse assessed as reduction in tumor growth at 10 mg/kg, ip measured on day 18; assay type: functional, organism-based; details: time 18.0 day; summary of the method: as §4
[20] = test system: LA-N-5; assay: Cytotoxicity against human LA-N-5 cells assessed as reduction in cell viability incubated for 48 hrs by MTS assay; assay type: functional, cell-based; details: dose 0.1-10 µM, DDE = dose-dependent effect; summary of the method: as §2
[21] = test system: SK-N-AS; assay: Cytotoxicity against human SK-N-AS cells assessed as reduction in cell viability incubated for 48 hrs by MTS assay; assay type: functional, cell-based; details: dose 0.1-10 µM, DDE = dose-dependent effect; summary of the method: as §2

CC(C)CCC[C@@H](C)[C@H]1CC[C@@H]2[C@]1(C)CCC1[C@]23C=C[C@]2(C[C@@H](OC(=O)CBr)CC[C@]12C)n1c(=O)n(C)c(=O)n13 (stereo partly specified)
Activity [1]: Dde
Activity [2]: Non-Toxic
Activity [3]: Active
Activity [4]: Non-Toxic
Activity [5]: Dde
Activity [6]: 2.9 µM
Activity [7]: 20.8 µM
fold change (FC) [8]: 0.29
fold change (FC) [9]: 0.82
Activity [10]: Dde
Activity [11]: Dde
Activity [12]: Dde
Activity [13]: Dde
Activity [14]: 22.8%
inhibition [15]: Active
Activity [16]: Active
Activity [17]: Active
Activity [18]: Active
Activity [19]: Active
Activity [20]: Dde
Activity [21]: Dde
